Assay results reported in ChEMBL document CHEMBL4402570, “Discovery and Optimization of Novel Pyrazolopyrimidines as Potent and Orally Bioavailable Allosteric HIV-1 Integrase Inhibitors” (J Med Chem, 2020).

What was measured:
[1] = biological target: Human immunodeficiency virus type 1 integrase (Human immunodeficiency virus 1, UniProt Q7ZJM1); assay: Allosteric inhibition of [3H]-2-tert-butoxy-2-[2-methyl-4-(p-tolyl)-3-quinolyl]acetic acid binding to HIV1 integrase measured after 1 hr under dark condition by microbeta plate reader method
Sequence of Human immunodeficiency virus type 1 integrase (Q7ZJM1 whole entry): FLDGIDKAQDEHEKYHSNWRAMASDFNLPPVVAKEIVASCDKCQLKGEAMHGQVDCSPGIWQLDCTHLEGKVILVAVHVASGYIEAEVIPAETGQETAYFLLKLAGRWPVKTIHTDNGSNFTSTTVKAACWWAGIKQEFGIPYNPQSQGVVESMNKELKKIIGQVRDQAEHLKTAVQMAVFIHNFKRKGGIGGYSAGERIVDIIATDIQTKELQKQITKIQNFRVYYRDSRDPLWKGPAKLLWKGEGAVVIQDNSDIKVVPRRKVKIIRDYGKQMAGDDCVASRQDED
How it was run: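 Scintillation proximity displacement of tritiated LEDGF-site inhibitor from purified HIV-1 integrase (13 μM) premixed 1 h with PVT SPA beads (2 mg/mL); […]. Buffer 26 mM MOPS pH 7.0, 11 mM DTT, 100 mM NaCl, 20 mM MgCl2, 0.05% NP-40, 5% PEG-8000. Compounds 100 μM to 0.0512 nM, ten 5-fold dilutions. 1 h rocking, RT, dark; read after overnight; Ki derived.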

[2] = system: Human immunodeficiency virus 1; assay: Antiviral activity against HIV1 NL4-3 infected in human MT2 cells measured after 3 to 4 days by luciferase reporter gene assay; format: functional, organism-based; conditions: Human immunodeficiency virus 1, NL4-3, MT2
[3] = Permeability of the compound in pH 7.4 buffer at 100 uM measured after 4 hrs by sandwich-PAMPA; format: ADME; conditions: read-out: permeability
How it was run: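 Parallel artificial membrane permeability: compound at 100 μM in donor buffer pH 7.4, permeating to acceptor through artificial membrane over 4 h; donor, acceptor and t0 solutions read by UV plate reader; triplicate.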

[4] = Stability of the compound in human liver microsomes assessed as parent compound remaining at 0.5 uM measured after 10 mins in presence of NADPH by LC-MS/MS analysis; format: ADME, Microsome; conditions: read-out: Stability
How it was run: (§1)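 CYP-mediated turnover: 0.5 μM compound with human or rat liver microsomes (1 mg/mL) in 100 mM sodium phosphate pH 7.4, 6.6 mM MgCl2, 37 °C; started with NADPH, DMSO 0.014%. Samples quenched at 0 and 10 min; parent remaining by LC-MS/MS; duplicate.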

[5] = Stability of the compound in rat liver microsomes assessed as parent compound remaining at 0.5 uM measured after 10 mins in presence of NADPH by LC-MS/MS analysis; format: ADME, Microsome; conditions: read-out: Stability; how it was run: as §1
[6] = system: Human immunodeficiency virus 1; assay: Antiviral activity against HIV1 NL4-3 harboring G140S/Q148H mutant infected in human MT2 cells measured after 3 to 4 days by luciferase reporter gene assay; format: functional, organism-based; conditions: Human immunodeficiency virus 1, NL4-3, MT2
How it was run: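 MT-2 cells (RPMI 1640, 10% heat-inactivated FBS, 10 mM HEPES pH 7.55, 2 mM L-glutamine, penicillin/streptomycin) infected with titered NL4-3 Renilla luciferase reporter virus (luciferase replacing nef) carrying integrase G140S/Q148H, with serial compound dilutions from 10 mM DMSO stock, final DMSO 1%; luciferase read after 3–4 days; EC50 from median effect equation; n ≥ 2, some n = 1.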

[7] = Cytotoxicity against human MT2 cells measured after 4 days by XTT assay; format: cell-based
How it was run: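 MT-2 cell viability measured by XTT after 4 days of compound exposure, run in parallel with the antiviral assay; CC50 from n ≥ 2 determinations.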

[8] = Therapeutic index, ratio of CC50 for human MT2 cells to EC50 for HIV1 NL4-3 infected in human MT2 cells; format: toxicity, cell-based; conditions: read-out: Ratio CC50/EC50
[9] = system: Human immunodeficiency virus 1; assay: Antiviral activity against HIV1 NL4-3 infected in human MT2 cells measured after 3 to 4 days in presence of human serum albumin by luciferase reporter gene assay; format: functional, organism-based; conditions: Human immunodeficiency virus 1, NL4-3, MT2
[10] = system: Human immunodeficiency virus 1; assay: Selectivity ratio of EC50 for HIV1 NL4-3 infected in human MT2 cells in presence of human serum albumin to EC50 for HIV1 NL4-3 infected in human MT2 cells in absence of human serum albumin; format: functional

| Compound | Ki [1] [nM] | EC50 [2] [nM] | Papp at 4 h, 100 µM [3] [×10⁻⁶ cm/s] | remaining at 10 min, 0.5 µM [4] [%] | remaining at 10 min, 0.5 µM [5] [%] | EC50 [6] [nM] | CC50 at 96 h [7] [nM] | selectivity ratio [8] | EC50 [9] [nM] | Ratio EC50 [10] |
| --- | --- | --- | --- | --- | --- | --- | --- | --- | --- | --- |
| Cc1nc2cc(-c3ccccc3)nn2c(-c2cc(F)c3c(c2C)CCCO3)c1[C@@H](OC(C)(C)C)C(=O)O | > 53000 | 13000 |  |  |  |  |  |  |  |  |
| COc1ccccc1-c1c(C(OC(C)(C)C)C(=O)O)c(C)nc2cc(-c3ccccc3)nn12 (stereo not drawn) | > 40000 | > 40000 |  |  |  |  |  |  |  |  |
| Cc1nc2cc(-c3cccc(-c4ccccc4)c3)nn2c(N2CCC(C)(C)CC2)c1C(OC(C)(C)C)C(=O)O (stereo not drawn) |  | 130 |  |  |  |  |  |  |  |  |
| Cc1nc2cc(-c3cccc(Oc4ccccc4)c3)nn2c(-c2cc(F)c3c(c2C)CCCO3)c1C(OC(C)(C)C)C(=O)O (stereo not drawn) |  | 60 | 47.2 | 100 | 97 |  |  |  |  |  |
| Cc1nc2cc(-c3ccccc3)nn2c(-c2ccccc2)c1C(OC(C)(C)C)C(=O)O (stereo not drawn) | 3700 | > 40000 |  |  |  |  |  |  |  |  |
| Cc1nc2cc(-c3ccccc3)nn2c(-c2cc(F)c3c(c2C)CCCO3)c1[C@H](OC(C)(C)C)C(=O)O | 90 | 110 |  |  |  | 90 |  |  |  |  |
| Cc1ccc(-c2cc3nc(C)c(C(OC(C)(C)C)C(=O)O)c(-c4cc(F)c5c(c4C)CCCO5)n3n2)cc1 (stereo not drawn) |  | 100 | 49.2 | 95 | 94 |  |  |  |  |  |
| Cc1nc2cc(-c3cccc(OCc4ccccc4)c3)nn2c(N2CCC(C)(C)CC2)c1C(OC(C)(C)C)C(=O)O (stereo not drawn) |  | 60 | 37.5 | 100 | 100 |  |  |  |  |  |
| Cc1nc2cc(-c3ccccc3)nn2c(N2CCC(C)(C)CC2)c1C(OC(C)(C)C)C(=O)O (stereo not drawn) | 60 | 550 | 70.3 | 100 |  |  |  |  |  |  |
| Cc1ccc(-c2c(C(OC(C)(C)C)C(=O)O)c(C)nc3cc(-c4ccccc4)nn23)cc1 (stereo not drawn) | 680 to 700 | 620 |  |  |  |  | 77000 |  |  |  |
| Cc1nc2cc(-c3cccc(-c4ccncc4)c3)nn2c(-c2cc(F)c3c(c2C)CCCO3)c1[C@H](OC(C)(C)C)C(=O)O |  | 3 | 48.8 | 46 | 94 |  | 13200 | 4410 | 70 | 23 |
| COc1ccc(-c2cccc(-c3cc4nc(C)c([C@H](OC(C)(C)C)C(=O)O)c(-c5cc(F)c6c(c5C)CCCO6)n4n3)c2)cn1 |  | 5 | 51.4 | 73 | 100 |  | > 23000 | > 4600 | 23 | 5 |
| Cc1ccc(-c2c(C(OC(C)(C)C)C(=O)O)c(C)nc3ccnn23)cc1 (stereo not drawn) | 2000 | 4500 |  |  |  |  |  |  |  |  |
| Cc1nc2cc(-c3cccc(-c4ccccc4)c3)nn2c(-c2cc(F)c3c(c2C)CCCO3)c1[C@H](OC(C)(C)C)C(=O)O |  | 6 | 73.3 | 78 | 96 |  | 6590 | 1100 | 110 | 18 |
| Cc1cccc(-c2c(C(OC(C)(C)C)C(=O)O)c(C)nc3cc(-c4ccccc4)nn23)c1 (stereo not drawn) | 4400 | > 40000 |  |  |  |  |  |  |  |  |
| Cc1nc2cc(-c3ccccc3)nn2c(-c2ccc3c(c2)CCCO3)c1C(OC(C)(C)C)C(=O)O (stereo not drawn) | 40 | 490 |  |  |  |  |  |  |  |  |
| Cc1nc2cc(-c3cccc(OCc4ccccc4)c3)nn2c(-c2cc(F)c3c(c2C)CCCO3)c1C(OC(C)(C)C)C(=O)O (stereo not drawn) |  | 20 | 57 | 72 | 83 |  |  |  |  |  |
